Assay results collected from several papers.
Each line is one published result; the experiments were not run side by side.
Target: Protein kinase C eta type (PRKCH, Homo sapiens, UniProt P24723)

Compound	observed	action	technique	tested at	quantity	value
CC(C)(O)c1cncc(-c2nc3ccc(F)cc3n2C2CC2)c1	cell-free assay	–	competition with immobilised ligand	1 µM	remaining binding	98%
O=C(Nc1cnn(-c2csc(C(=O)NC3COC3)c2)c1)Nc1ccccc1Cl	enzyme activity	inhibitor	–	5 µM	remaining activity	103%
C[C@@H]1CCN(c2nccc(-c3cnn4ncccc34)n2)C1	binding	–	–	1 µM	remaining binding	83%
CC/C(=N\NC(=O)NCc1cccc(O)c1)c1ccc(O)c(C)c1O	enzyme activity	inhibitor	–	0.1 µM	inhibition	44.8%
COc1cc(-c2cc(-c3ccc(N4CCNCC4)cc3)cnc2C)cc(OC)c1OC	enzyme activity	inhibitor	–	0.1 µM	inhibition	2%
Cn1cnc(Br)c1C1=CN(c2ncnc3[nH]cnc23)CCS1	enzyme activity	inhibitor	radiometric	2 µM	inhibition	91.8%
Nc1ncnc2occ(-c3ccc(NC(=O)Nc4cc(C(F)(F)F)ccc4F)cc3)c12	cell-free assay	–	–	20 µM	remaining signal	64%
CCN(CC)c1ccc(C2=NNC(=O)CC2C)cc1[N+](=O)[O-] (stereo not shown)	enzyme activity	inhibitor	–	10 µM	remaining activity	105%
Cc1ccc(NC(=O)c2ccc(C)c(C(F)(F)F)c2)cc1C#Cc1nn(C2CCC(O)CC2)c2ncnc(N)c12 (stereo not shown)	cell-free assay	–	–	10 µM	remaining signal	72%
CC(=O)c1c(NS(C)(=O)=O)c2cc(-c3ccc(Cl)cc3)c(-c3ccc(Cl)cc3Cl)nc2n(C)c1=O	cell-free assay	–	competition with immobilised ligand	1 µM	remaining binding	91%
COc1cc2ncnc(Nc3ccc(Oc4ccccc4)c(C)c3C)c2cc1OC	enzyme activity	inhibitor	–	1 µM	inhibition	5%
CN1CCN(c2cnc3c(C4CCN(C(=O)c5ccc(OC(F)(F)F)cc5N)CC4)ncnc3c2)CC1	cell-free assay	–	competition with immobilised ligand	1 µM	remaining binding	86%
Cn1cncc1C1=CN(c2ncnc3[nH]cnc23)CCS1	enzyme activity	inhibitor	radiometric	2 µM	inhibition	83.6%
CNCc1ccccc1-c1csc([C@H](C)Nc2nc(C)nc3cc(OC)c(OC)cc23)c1	cell-free assay	–	competition with immobilised ligand	1 µM	remaining binding	100%
O=C(Nc1cnn(-c2csc(C(=O)NC3COC3)c2)c1)Nc1c(F)cccc1Cl	enzyme activity	inhibitor	–	5 µM	remaining activity	99%
CCCOc1ccc([C@H]2[C@H](C(=O)O)[C@@H](c3ccc4c(c3)OCO4)CN2CC(=O)Nc2c(CC)cccc2CC)cc1	cell-free assay	–	competition with immobilised ligand	1 µM	remaining binding	100%
CN1CC(Oc2cnc(C#N)cc2-c2ccn3nc(NC(=O)C4CC4)cc3c2)C1	enzyme activity	inhibitor	–	1 µM	inhibition	-11%
CNC(=O)c1cc(Oc2ccc(NC(=O)Nc3ccc(Cl)c(C(F)(F)F)c3)cc2)ccn1	enzyme activity	inhibitor	–	10 µM	inhibition	0%
Cc1cnc(NC2CCOCC2)nc1-n1cnc(C(=O)NC(CN)c2cc(F)cc(Cl)c2)c1 (stereo not shown)	enzyme activity	inhibitor	radiometric	1 µM	remaining activity	100%
